Assay results published in ChEMBL document CHEMBL4627411, “Novel Piperidinyl-Azetidines as Potent and Selective CCR4 Antagonists Elicit Antitumor Response as a Single Agent and in Combination with Checkpoint Inhibitors” (J Med Chem, 2020).
Active and inactive are the calls of the source. The calls are words filed in the database; no cut-off is given here.

Assays:
Cytochrome P450 1A2 = Cytochrome P450 1A2 (Homo sapiens, UniProt P05177); assay: Inhibition of CYP1A2 in human liver microsomes using phenacetin as substrate incubated for 20 mins in presence of NADPH by LC-MS/MS analysis; type: ADME
Cytochrome P450 2C19 = Cytochrome P450 2C19 (Homo sapiens, UniProt P33261); assay: Inhibition of CYP2C19 in human liver microsomes using S-mephenytoin as substrate incubated for 20 mins in presence of NADPH by LC-MS/MS analysis; type: ADME
CYP3A4 = CYP3A4 (Homo sapiens, UniProt P08684); assay: Ratio of IC50 for time-dependent inhibition of CYP3A4 in human liver microsomes using midazolam hydrochloride as substrate in presence of NADPH to IC50 for time-dependent inhibition of CYP3A4 in human liver microsomes using midazolam hydrochloride as substrate absence of NADPH; details: probe midazolam hydrochloride, read-out: Ratio IC50
Chain of CYP3A4 (P08684 whole entry): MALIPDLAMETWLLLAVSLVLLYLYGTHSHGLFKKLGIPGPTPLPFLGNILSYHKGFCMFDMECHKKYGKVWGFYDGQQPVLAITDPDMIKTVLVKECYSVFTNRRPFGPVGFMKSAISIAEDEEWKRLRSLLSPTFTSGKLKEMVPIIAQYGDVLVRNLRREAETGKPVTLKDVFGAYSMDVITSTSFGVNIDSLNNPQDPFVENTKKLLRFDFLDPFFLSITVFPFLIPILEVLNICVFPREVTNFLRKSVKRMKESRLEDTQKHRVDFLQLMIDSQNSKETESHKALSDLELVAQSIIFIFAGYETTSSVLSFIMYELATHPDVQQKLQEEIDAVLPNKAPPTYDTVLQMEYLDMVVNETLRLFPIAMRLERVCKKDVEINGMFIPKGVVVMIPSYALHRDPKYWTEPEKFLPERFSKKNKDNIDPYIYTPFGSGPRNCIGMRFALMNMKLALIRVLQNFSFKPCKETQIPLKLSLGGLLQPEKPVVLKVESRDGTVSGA

[1] = Half life in mouse at 0.5 mg/kg, iv; type: ADME, organism-based; details: in vivo
[2] = AUC (0 to last) in mouse at 2 mg/kg, po; type: ADME, organism-based; set-up: dose 2 mg/kg, time 0 - last, route oral; details: in vivo
[3] = Oral bioavailability in mouse at 2 mg/kg; type: ADME, organism-based; details: in vivo
[4] = Half life in dog at 0.5 mg/kg, iv; type: ADME, organism-based, Canis lupus familiaris; details: in vivo
[5] = Oral bioavailability in dog at 2 mg/kg; type: ADME, organism-based, Canis lupus familiaris; details: in vivo
[6] = molecular target: C-C chemokine receptor type 10 (Homo sapiens) (UniProt P46092); assay: Antagonist activity at human Gi/G0-coupled CCR10 receptor expressed in human U2OS cells assessed as inhibition of CCL27-induced beta arrestin2 recruitment at 500 nM preincubated for 30 mins followed by CCL27 stimulation and measured after 90 to 180 mins by pathhunter assay; type: cell-based
[7] = molecular target: C-C chemokine receptor type 1 (Homo sapiens) (UniProt P32246); assay: Antagonist activity at human Gi/G0-coupled CCR1 receptor assessed as inhibition of CCL3-induced beta arrestin2 recruitment at 500 nM preincubated for 30 mins followed by CCL3 stimulation and measured after 90 to 180 mins by pathhunter assay
Chain of C-C chemokine receptor type 1 (Homo sapiens) (P32246 whole entry): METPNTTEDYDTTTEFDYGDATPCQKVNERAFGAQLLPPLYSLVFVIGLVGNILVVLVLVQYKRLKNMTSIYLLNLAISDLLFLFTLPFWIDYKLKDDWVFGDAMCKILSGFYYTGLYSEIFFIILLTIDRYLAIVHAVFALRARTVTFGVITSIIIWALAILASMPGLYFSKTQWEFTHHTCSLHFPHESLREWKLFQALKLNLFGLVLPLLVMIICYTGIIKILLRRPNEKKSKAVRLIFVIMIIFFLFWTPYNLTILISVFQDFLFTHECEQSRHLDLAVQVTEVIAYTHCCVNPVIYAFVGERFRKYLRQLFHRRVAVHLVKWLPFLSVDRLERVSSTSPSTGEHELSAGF

[8] = molecular target: C-C chemokine receptor type 2 (Homo sapiens) (UniProt P41597); assay: Antagonist activity at human Gi/G0-coupled […]-induced beta arrestin2 recruitment at 500 nM preincubated for 30 mins […] and measured after 90 to 180 mins by pathhunter assay
Chain of C-C chemokine receptor type 2 (Homo sapiens) (P41597 whole entry, looked up): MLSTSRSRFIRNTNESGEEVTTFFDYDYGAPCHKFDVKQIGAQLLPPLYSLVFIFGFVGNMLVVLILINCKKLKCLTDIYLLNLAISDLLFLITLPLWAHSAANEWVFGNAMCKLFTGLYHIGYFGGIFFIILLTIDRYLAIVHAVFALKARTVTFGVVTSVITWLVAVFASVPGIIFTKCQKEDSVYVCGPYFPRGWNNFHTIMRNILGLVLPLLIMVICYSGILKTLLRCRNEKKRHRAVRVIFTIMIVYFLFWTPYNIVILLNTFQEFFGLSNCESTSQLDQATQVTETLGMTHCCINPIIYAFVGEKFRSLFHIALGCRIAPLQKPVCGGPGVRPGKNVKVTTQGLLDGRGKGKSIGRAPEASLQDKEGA

[9] = molecular target: C-C chemokine receptor type 3 (Homo sapiens) (UniProt P51677); assay: Antagonist activity at human Gi/G0-coupled CCR3 receptor expressed in CHO-K1 cells assessed as inhibition of CCL13-induced beta arrestin2 recruitment at 500 nM preincubated for 30 mins followed by CCL13 stimulation and measured after 90 to 180 mins by pathhunter assay; type: cell-based
Chain of C-C chemokine receptor type 3 (Homo sapiens) (P51677 whole entry): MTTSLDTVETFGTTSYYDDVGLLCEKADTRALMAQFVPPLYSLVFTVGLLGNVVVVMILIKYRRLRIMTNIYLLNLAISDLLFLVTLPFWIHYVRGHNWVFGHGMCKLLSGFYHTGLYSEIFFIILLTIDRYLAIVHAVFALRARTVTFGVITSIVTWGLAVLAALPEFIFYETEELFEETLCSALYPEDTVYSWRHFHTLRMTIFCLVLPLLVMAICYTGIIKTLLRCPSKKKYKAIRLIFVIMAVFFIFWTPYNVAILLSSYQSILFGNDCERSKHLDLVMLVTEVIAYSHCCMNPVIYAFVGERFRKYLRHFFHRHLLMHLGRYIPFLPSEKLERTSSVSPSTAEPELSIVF

[10] = molecular target: C-C chemokine receptor type 4 (Homo sapiens) (UniProt P51679); assay: Antagonist activity at human Gi/G0-coupled CCR4 receptor expressed in CHO-K1 cells assessed as inhibition of CCL22-induced beta arrestin2 recruitment at 500 nM preincubated for 30 mins followed by CCL22 stimulation and measured after 90 to 180 mins by pathhunter assay; type: cell-based
Chain of C-C chemokine receptor type 4 (Homo sapiens) (P51679 whole entry): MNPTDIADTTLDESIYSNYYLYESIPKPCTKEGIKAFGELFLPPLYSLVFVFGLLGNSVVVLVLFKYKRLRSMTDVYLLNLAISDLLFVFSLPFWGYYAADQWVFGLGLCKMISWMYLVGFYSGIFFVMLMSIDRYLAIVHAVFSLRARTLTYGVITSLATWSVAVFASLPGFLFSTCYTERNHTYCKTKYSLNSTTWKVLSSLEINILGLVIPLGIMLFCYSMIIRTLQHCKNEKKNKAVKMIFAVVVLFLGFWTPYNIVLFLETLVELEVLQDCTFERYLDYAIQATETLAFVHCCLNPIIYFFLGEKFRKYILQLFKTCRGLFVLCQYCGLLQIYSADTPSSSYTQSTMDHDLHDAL

[11] = molecular target: C-C chemokine receptor type 8 (Homo sapiens) (UniProt P51685); assay: Antagonist activity at human CCR8 receptor assessed as inhibition of CCL1-induced beta arrestin2 recruitment at 500 nM preincubated for 30 mins followed by CCL1 stimulation and measured after 90 to 180 mins by pathhunter assay
Chain of C-C chemokine receptor type 8 (Homo sapiens) (P51685 whole entry): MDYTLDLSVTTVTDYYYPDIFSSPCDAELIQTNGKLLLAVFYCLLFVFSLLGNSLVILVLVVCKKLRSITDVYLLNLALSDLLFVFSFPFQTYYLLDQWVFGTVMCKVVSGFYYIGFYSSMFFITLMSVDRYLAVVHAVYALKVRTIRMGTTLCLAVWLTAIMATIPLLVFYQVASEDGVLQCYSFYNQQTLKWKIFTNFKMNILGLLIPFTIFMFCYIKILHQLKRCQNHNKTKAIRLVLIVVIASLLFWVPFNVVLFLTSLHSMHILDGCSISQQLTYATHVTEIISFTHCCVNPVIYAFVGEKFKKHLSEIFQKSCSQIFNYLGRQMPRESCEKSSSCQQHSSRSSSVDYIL

[12] = molecular target: C-C chemokine receptor type 9 (Homo sapiens) (UniProt P51686); assay: Antagonist activity at human Gi/G0-coupled CCR9 receptor expressed in CHOK1 cells assessed as inhibition of CCL25-induced beta arrestin2 recruitment at 500 nM preincubated for 30 mins followed by CCL25 stimulation and measured after 90 to 180 mins by pathhunter assay; type: cell-based; details: CHO-K1
Chain of C-C chemokine receptor type 9 (Homo sapiens) (P51686 whole entry): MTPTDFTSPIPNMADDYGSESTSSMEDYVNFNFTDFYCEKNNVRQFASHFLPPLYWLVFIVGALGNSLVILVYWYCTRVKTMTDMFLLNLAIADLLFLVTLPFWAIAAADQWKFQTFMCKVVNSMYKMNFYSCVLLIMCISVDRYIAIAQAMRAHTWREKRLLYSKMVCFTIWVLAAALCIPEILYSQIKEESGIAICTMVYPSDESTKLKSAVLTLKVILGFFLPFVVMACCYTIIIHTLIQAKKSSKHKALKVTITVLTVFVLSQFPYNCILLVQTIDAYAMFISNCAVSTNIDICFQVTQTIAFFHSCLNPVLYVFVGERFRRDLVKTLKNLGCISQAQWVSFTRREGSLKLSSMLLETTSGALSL

[13] = molecular target: Chemerin-like receptor 1 (Homo sapiens) (UniProt Q99788); assay: Antagonist activity at human CMKLR1 expressed in CHOK1 cells assessed as inhibition of chemerin-induced beta arrestin2 recruitment at 500 nM preincubated for 30 mins followed by chemerin stimulation and measured after 90 to 180 mins by pathhunter assay; type: cell-based; details: CHO-K1
Chain of Chemerin-like receptor 1 (Homo sapiens) (Q99788 whole entry): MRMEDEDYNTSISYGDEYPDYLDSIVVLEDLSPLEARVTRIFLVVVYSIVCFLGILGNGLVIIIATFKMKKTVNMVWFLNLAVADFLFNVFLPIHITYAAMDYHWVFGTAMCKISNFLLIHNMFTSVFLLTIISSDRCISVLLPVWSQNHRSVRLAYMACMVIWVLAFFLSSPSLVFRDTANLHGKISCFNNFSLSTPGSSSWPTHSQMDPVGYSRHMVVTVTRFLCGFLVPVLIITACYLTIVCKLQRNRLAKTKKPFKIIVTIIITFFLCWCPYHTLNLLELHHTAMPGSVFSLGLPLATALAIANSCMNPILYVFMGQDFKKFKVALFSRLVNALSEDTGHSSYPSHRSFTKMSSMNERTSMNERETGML

[14] = molecular target: CX3C chemokine receptor 1 (Homo sapiens) (UniProt P49238); assay: Antagonist activity at human Gi/G0-coupled CX3CR1 expressed in CHOK1 cells assessed as inhibition of CX3CL1-induced beta arrestin2 recruitment at 500 nM preincubated for 30 mins followed by CX3CL1 stimulation and measured after 90 to 180 mins by pathhunter assay; type: cell-based; details: CHO-K1
[15] = molecular target: C-X-C chemokine receptor type 1 (Homo sapiens) (UniProt P25024); assay: Antagonist activity at human Gi/G0-coupled CXCR1 expressed in CHOK1 cells assessed as inhibition of CXCL8-induced beta arrestin2 recruitment at 500 nM preincubated for 30 mins followed by CXCL8 stimulation and measured after 90 to 180 mins by pathhunter assay; type: cell-based; details: CHO-K1
Chain of C-X-C chemokine receptor type 1 (Homo sapiens) (P25024 whole entry): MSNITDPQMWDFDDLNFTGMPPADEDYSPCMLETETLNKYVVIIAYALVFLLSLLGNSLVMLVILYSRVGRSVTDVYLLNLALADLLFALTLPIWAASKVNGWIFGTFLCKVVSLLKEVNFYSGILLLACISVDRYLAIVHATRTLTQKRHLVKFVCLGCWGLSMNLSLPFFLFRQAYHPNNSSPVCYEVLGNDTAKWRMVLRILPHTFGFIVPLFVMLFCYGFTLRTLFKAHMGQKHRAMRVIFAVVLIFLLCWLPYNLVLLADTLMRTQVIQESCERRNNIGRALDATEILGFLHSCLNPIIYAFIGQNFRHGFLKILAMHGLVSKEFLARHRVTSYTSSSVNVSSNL

[16] = molecular target: C-X-C chemokine receptor type 2 (Homo sapiens) (UniProt P25025); assay: Antagonist activity at human Gi/G0-coupled CXCR2 assessed as inhibition of CXCL8-induced beta arrestin2 recruitment at 500 nM preincubated for 30 mins followed by CXCL8 stimulation and measured after 90 to 180 mins by pathhunter assay
Chain of C-X-C chemokine receptor type 2 (Homo sapiens) (P25025 whole entry): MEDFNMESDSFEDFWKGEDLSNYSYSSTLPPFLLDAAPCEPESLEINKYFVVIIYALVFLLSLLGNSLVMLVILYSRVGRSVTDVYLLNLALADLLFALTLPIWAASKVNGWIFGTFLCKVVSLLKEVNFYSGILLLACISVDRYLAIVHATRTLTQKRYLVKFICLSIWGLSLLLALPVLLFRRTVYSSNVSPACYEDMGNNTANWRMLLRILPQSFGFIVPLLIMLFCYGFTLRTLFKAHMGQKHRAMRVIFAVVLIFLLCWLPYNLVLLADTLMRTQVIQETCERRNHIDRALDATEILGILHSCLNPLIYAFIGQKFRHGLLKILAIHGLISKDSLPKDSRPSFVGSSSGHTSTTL

[17] = molecular target: C-X-C chemokine receptor type 3 (Homo sapiens) (UniProt P49682); assay: Antagonist activity at human Gi/G0-coupled CXCR3 assessed as inhibition of CXCL11-induced beta arrestin2 recruitment at 500 nM preincubated for 30 mins followed by CXCL11 stimulation and measured after 90 to 180 mins by pathhunter assay
Chain of C-X-C chemokine receptor type 3 (Homo sapiens) (P49682 whole entry): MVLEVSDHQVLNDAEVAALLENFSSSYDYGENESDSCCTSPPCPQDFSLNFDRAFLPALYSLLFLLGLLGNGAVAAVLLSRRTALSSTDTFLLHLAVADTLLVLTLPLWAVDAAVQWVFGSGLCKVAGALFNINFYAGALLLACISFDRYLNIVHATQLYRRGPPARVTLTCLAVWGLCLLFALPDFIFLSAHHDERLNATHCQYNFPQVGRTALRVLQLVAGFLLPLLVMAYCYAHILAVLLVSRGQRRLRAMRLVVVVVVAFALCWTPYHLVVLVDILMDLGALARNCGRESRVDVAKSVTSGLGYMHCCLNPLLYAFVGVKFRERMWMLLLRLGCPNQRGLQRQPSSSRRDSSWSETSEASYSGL

[18] = molecular target: C-X-C chemokine receptor type 4 (Homo sapiens) (UniProt P61073); assay: Antagonist activity at human Gi/G0-coupled CXCR4 assessed as inhibition of CXCL12-induced beta arrestin2 recruitment at 500 nM preincubated for 30 mins followed by CXCL12 stimulation and measured after 90 to 180 mins by pathhunter assay
[19] = molecular target: C-X-C chemokine receptor type 5 (Homo sapiens) (UniProt P32302); assay: Antagonist activity at human Gi/G0-coupled CXCR5 assessed as inhibition of CXCL13-induced beta arrestin2 recruitment at 500 nM preincubated for 30 mins followed by CXCL13 stimulation and measured after 90 to 180 mins by pathhunter assay
Chain of C-X-C chemokine receptor type 5 (Homo sapiens) (P32302 whole entry): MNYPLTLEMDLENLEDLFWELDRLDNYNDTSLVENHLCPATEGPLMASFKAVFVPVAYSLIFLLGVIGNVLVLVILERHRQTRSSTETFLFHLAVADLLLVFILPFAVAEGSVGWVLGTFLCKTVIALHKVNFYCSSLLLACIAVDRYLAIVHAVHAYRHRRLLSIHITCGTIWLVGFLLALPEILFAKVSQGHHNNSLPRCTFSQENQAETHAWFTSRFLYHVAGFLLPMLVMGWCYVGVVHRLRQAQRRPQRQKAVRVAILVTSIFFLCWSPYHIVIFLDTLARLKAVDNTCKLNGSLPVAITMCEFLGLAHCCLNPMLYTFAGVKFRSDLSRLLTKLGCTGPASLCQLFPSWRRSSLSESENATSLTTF

[20] = molecular target: Atypical chemokine receptor 3 (Homo sapiens) (UniProt P25106); assay: Antagonist activity at human CXCR7 assessed as inhibition of CXCL12-induced beta arrestin2 recruitment at 500 nM preincubated for 30 mins followed by CXCL12 stimulation and measured after 90 to 180 mins by pathhunter assay
Chain of Atypical chemokine receptor 3 (Homo sapiens) (P25106 whole entry): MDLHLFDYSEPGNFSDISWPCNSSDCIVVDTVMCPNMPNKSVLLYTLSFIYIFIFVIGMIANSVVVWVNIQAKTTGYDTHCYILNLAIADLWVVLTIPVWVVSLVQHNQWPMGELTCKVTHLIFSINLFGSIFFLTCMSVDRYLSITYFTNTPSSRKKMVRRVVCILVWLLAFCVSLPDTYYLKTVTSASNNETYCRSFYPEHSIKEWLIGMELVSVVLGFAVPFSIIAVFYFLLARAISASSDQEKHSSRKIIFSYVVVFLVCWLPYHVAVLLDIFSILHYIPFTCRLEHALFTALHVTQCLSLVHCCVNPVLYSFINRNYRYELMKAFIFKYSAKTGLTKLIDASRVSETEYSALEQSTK

Panc02 [21] = assay: Antitumor activity against mouse Panc02 cells allografted in C57BL/6 mouse assessed as reduction in tumor growth at 50 mg/kg, po qd for 38 days in presence of anti-CTLA-4; type: functional, organism-based
Method in brief: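 Pan02-OVA syngeneic tumor model. Compound given 50 mg/kg PO QD on a therapeutic schedule, alone or combined with anti-CTLA-4 antibody; tumor growth tracked. Groups compared by two-tailed t-test.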

Panc02 [22] = assay: Antitumor activity against mouse Panc02 cells implanted in po dosed C57BL/6 mouse assessed as inhibition of GFP-positive Treg cell migration in to tumor micro environment administered 30 mins prior to Treg cell population addition followed by daily compound dosing for 5 days and measured on day 6 by flow cytometry analysis; type: functional, organism-based
Method in brief: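 Pan02 pancreatic ductal adenocarcinoma mice. Oral compound at several doses; adoptively transferred GFP+ iTreg counted in the tumor, with spleen, skin and lung also examined.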

IC50 (Cytochrome P450 1A2): > 40 µM | IC50 (Cytochrome P450 2C19): > 40 µM | half-life [1]: 6.9 h | AUC(0-t) [2]: 0.751 µg·h/mL | bioavailability [3]: 29% | half-life [4]: 12.7 h | bioavailability [5]: 44% | Activity [6]: inactive | Activity [7]: inactive | Activity [8]: inactive | Activity [9]: inactive | Activity [10]: Active | Activity [11]: inactive | Activity [12]: inactive | Activity [13]: inactive | Activity [14]: inactive | Activity [15]: inactive | Activity [16]: inactive | Activity [17]: inactive | Activity [18]: inactive | Activity [19]: inactive | Activity [20]: inactive
SMILES: C[C@H](c1ccc(Cl)cc1Cl)n1nc(C#N)c2ncc(N3CC([C@H]4CCCN(CCO)C4)C3)nc21
IC50 shift (CYP3A4): 1.2 | Activity (Panc02 [21]): Active | Activity (Panc02 [22]): Dose-dependent effect
